Data reported in ChEMBL document CHEMBL4425122, “Discovery of 1-(1H-Pyrazolo[4,3-c]pyridin-6-yl)urea Inhibitors of Extracellular Signal-Regulated Kinase (ERK) for the Treatment of Cancers” (J Med Chem, 2016).

Columns and labels:
[1] = target: Mitogen-activated protein kinase 1 (Mus musculus, UniProt P63085); experiment: Inhibition of mouse ERK2 preincubated for 15 mins followed by addition of IMAP peptide substrate and ATP measured after 60 mins by IMAP-FP assay
Cytochrome P450 3A4 = Cytochrome P450 3A4 (Homo sapiens, UniProt P08684); experiment: Inhibition of CYP3A4 (unknown origin); format: ADME
Chain of Cytochrome P450 3A4 (P08684 whole entry): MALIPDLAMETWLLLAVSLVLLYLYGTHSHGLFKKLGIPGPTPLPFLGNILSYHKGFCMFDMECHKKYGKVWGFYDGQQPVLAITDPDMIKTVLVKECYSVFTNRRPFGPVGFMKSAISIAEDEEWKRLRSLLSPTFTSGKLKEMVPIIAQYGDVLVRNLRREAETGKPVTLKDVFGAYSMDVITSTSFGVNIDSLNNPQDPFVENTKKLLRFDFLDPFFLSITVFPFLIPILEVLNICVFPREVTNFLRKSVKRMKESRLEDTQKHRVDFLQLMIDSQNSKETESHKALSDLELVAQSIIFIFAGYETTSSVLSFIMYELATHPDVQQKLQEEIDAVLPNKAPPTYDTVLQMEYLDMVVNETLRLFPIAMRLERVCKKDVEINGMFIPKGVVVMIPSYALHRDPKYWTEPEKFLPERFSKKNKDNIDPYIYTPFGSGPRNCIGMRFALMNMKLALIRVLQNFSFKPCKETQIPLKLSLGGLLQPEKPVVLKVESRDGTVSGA

[2] = target: Voltage-gated inwardly rectifying potassium channel KCNH2 (Homo sapiens, UniProt Q12809); experiment: Inhibition of human ERG
Chain of Voltage-gated inwardly rectifying potassium channel KCNH2 (Q12809 whole entry): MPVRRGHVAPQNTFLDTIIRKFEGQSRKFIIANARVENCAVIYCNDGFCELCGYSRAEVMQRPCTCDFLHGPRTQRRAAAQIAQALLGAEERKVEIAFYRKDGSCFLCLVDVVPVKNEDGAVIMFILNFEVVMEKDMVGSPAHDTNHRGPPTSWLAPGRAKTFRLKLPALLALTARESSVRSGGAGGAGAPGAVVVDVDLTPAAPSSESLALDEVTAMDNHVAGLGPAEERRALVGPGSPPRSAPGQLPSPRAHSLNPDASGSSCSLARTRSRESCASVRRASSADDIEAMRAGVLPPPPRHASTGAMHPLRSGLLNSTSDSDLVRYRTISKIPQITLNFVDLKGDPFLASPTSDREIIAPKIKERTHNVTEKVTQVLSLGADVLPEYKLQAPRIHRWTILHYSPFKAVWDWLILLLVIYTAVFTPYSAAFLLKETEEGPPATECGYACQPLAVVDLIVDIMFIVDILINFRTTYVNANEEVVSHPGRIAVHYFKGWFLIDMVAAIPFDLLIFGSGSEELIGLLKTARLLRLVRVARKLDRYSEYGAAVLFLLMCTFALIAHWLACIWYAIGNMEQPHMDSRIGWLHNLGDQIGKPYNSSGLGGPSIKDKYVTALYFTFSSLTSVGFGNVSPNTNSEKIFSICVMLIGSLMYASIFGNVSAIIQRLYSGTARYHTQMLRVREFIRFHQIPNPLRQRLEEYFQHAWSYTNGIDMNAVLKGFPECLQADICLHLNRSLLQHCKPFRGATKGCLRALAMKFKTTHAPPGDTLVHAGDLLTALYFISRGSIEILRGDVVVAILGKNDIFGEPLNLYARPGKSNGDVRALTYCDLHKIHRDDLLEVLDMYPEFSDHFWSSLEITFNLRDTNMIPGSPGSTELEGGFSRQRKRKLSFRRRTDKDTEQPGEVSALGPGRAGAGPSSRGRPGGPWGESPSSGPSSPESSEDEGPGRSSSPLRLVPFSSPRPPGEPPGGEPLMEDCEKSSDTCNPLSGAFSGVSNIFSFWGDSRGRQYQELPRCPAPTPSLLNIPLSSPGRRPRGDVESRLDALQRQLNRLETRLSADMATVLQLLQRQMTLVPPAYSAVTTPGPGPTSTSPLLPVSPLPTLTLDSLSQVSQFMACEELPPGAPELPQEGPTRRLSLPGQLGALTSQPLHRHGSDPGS

[3] = Inhibition of ERK in human A375SM cells harboring BRAF V600E mutant assessed as inhibition of RSK phosphorylation measured after 4 hrs by mesoscale electrochemiluminescent sandwich assay; format: cell-based; conditions: A375-SM
Summary of the method: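 A375SM (BRAF V600E melanoma) cells, 10,000 per well, treated 4 h; lysed 20 min at 4 °C in Tris/NaCl/EGTA/EDTA/Triton/NaF buffer with protease and phosphatase inhibitors. Lysate captured with biotin anti-RSK1 on streptavidin MSD plate, detected with SULFO-TAG anti-pRSK (pThr359/Ser363) overnight at 4 °C; electrochemiluminescence read. IC50 from 11-point titration.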

[4] = target: Mitogen-activated protein kinase 1 (Homo sapiens, UniProt P28482); experiment: Inhibition of human ERK2 preincubated for 15 mins followed by addition of IMAP peptide substrate and ATP measured after 60 mins by IMAP-FP assay
Chain of Mitogen-activated protein kinase 1 (Homo sapiens, UniProt P28482) (P28482 whole entry): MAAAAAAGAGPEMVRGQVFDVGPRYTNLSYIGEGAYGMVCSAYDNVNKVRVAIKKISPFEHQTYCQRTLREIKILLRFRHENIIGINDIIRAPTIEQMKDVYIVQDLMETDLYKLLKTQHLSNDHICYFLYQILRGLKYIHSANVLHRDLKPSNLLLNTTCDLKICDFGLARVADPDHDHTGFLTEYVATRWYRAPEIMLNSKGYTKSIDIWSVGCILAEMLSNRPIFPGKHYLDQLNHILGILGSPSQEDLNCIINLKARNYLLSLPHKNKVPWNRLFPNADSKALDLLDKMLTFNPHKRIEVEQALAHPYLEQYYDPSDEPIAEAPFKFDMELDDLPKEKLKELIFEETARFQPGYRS
Summary of the method: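 Final: 0.5 nM hERK2, 900 nM unlabeled + 80 nM labeled peptide, 30 µM ATP; 60 min, quenched with IMAP beads in binding buffer with 24 mM NaCl, read by fluorescence polarization after 60 min.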

[5] = Inhibition of ERK human A375 cells assessed as inhibition of RSK phosphorylation measured after 4 hrs by mesoscale electrochemiluminescent sandwich assay; conditions: A-375, 4 h

Chain of Mitogen-activated protein kinase 1 (Mus musculus, UniProt P63085) (P63085 whole entry): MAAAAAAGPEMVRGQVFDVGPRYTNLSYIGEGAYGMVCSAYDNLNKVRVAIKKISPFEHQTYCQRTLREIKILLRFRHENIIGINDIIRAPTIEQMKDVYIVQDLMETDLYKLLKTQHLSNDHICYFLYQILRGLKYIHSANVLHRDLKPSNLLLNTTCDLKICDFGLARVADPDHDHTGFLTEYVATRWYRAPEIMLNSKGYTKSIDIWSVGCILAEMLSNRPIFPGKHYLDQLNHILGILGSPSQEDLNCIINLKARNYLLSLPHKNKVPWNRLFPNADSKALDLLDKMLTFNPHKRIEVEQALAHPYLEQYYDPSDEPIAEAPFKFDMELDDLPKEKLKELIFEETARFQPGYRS

SMILES | IC50 [3] [nM] | IC50 [4] [nM] | further results
Cc1cc(-c2n[nH]c3cc(NC(=O)OCc4ccccc4)ncc23)ccn1 |  |  | IC50 [1]: > 3000 nM
C[C@@H](NC(=O)Nc1cc2[nH]nc(-c3ccnc(F)c3)c2cn1)c1ccccc1 | 97 | 0.3 | IC50 (Cytochrome P450 3A4): 29000 nM; IC50 [2]: > 20000 nM
Cc1cc(-c2n[nH]c3cc(NC(=O)CCc4ccccc4)ncc23)ccn1 |  |  | IC50 [1]: 420 nM
Cc1cc(-c2n[nH]c3cc(NC(=O)N[C@H](C)c4ccccc4)ncc23)cnn1 | 810 | 0.9 | 
Cc1cc(-c2n[nH]c3cc(NS(=O)(=O)NCc4ccccc4)ncc23)ccn1 |  | 2400 | 
Cc1cc(-c2n[nH]c3cc(Nc4ncc(-c5ccccc5)s4)ncc23)ccn1 |  | > 3000 | 
C[C@@H](NC(=O)Nc1cc2[nH]nc(C3CC3)c2cn1)c1ccccc1 | 550 |  | 
Cc1cc(-c2n[nH]c3cc(NC(=O)NC4CCc5ccccc54)ncc23)ccn1 (stereo not drawn) | 750 | 5 | 
COc1cc(-c2n[nH]c3cc(NC(=O)N[C@H](C)c4ccccc4)ncc23)ccn1 | 300 | 0.9 | 
Cc1cc(-c2n[nH]c3cc(NC(=O)N[C@@H](C)c4ccccc4)ncc23)ccn1 |  |  | IC50 [5]: 1800 nM
C[C@@H](NC(=O)Nc1cc2[nH]nc(C3CCCC3)c2cn1)c1ccccc1 | 810 | 4 | 
